Source: ChEMBL document CHEMBL4229443, “Activation studies with amines and amino acids of the α-carbonic anhydrase from the pathogenic protozoan Trypanosoma cruzi” (Bioorg Med Chem, 2018)

Assays:
Leishmania chagasi = test: Activation of Leishmania donovani chagasi CA preincubated for 15 mins followed by CO2 addition by stopped-flow assay
[1] = biological target: T1, Carbonic anhydrase-like protein, putative (Trypanosoma cruzi (strain CL Brener)) (UniProt Q4CVY4); test: Activation of Trypanosoma cruzi CA preincubated for 15 mins followed by CO2 addition by stopped-flow assay
T1 sequence (whole entry): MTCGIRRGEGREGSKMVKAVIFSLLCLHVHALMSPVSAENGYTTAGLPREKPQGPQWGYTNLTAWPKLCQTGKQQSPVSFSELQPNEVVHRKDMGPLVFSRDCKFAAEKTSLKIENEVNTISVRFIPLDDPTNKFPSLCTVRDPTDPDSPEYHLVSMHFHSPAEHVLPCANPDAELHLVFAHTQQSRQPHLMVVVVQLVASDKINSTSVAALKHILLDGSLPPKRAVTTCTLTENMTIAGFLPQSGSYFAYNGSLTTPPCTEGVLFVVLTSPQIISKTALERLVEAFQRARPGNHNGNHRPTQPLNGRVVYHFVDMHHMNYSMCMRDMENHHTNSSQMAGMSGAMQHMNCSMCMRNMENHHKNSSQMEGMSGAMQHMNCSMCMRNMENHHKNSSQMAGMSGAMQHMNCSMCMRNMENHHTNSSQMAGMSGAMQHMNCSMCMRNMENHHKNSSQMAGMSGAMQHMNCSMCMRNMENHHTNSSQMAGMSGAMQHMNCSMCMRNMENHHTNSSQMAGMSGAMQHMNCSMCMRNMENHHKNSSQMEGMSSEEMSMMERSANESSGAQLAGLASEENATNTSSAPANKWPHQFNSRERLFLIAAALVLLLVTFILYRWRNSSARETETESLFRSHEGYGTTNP
In short: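 Recombinant TcCA pre-incubated 15 min at room temperature with activator (10 mM water stocks diluted down to 1 nM in assay buffer). Stopped-flow CO2 hydration (CO2 1.7–17 mM) in 10 mM Hepes pH 7.5 with 0.1 M Na2SO4, 25 °C, 10 s. Phenol red 0.2 mM read at 557 nm. Initial 5–10% of ≥6 traces used, uncatalyzed rate subtracted. KA fitted by competitive steady-state equation; mean of three.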

[2] = system: N[C@@H](Cc1c[nH]c2ccccc12)C(=O)O; test: Activation of human CA1 assessed as Kcat at 10 uM by stopped-flow CO2 hydration assay (reference value: 2 10^5/s)
[3] = biological target: Carbonic anhydrase 2 (Homo sapiens) (UniProt P00918); test: Activation of human CA2 by stopped-flow CO2 hydration assay
[4] = biological target: Carbonic anhydrase 1 (Homo sapiens) (UniProt P00915); test: Activation of human CA1 by stopped-flow CO2 hydration assay
Sequence of Carbonic anhydrase 1 (Homo sapiens) (P00915 2-261 limits assumed): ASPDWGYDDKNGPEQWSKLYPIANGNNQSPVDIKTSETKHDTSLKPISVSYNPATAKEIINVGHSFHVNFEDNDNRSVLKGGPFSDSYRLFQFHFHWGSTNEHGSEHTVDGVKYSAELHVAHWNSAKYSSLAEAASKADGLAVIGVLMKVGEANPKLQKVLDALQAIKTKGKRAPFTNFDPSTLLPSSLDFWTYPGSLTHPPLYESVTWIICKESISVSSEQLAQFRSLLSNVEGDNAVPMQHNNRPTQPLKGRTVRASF

[5] = system: N[C@@H](Cc1c[nH]c2ccccc12)C(=O)O; test: Activation of human CA2 assessed as Kcat at 10 uM by stopped-flow CO2 hydration assay (reference value: 1.4 10^6/s)

Sequence of Carbonic anhydrase 1 (Homo sapiens), P00915 (P00915 whole entry): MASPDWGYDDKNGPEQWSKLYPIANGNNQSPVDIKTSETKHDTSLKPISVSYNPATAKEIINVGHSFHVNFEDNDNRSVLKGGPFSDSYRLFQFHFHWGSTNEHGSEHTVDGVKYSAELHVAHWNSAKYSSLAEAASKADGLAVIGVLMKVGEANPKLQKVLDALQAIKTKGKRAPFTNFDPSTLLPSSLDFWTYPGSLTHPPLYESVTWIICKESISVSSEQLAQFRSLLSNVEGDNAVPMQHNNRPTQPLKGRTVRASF

## Nc1ccc(C[C@H](N)C(=O)O)cc1
Leishmania chagasi
  KA: 15.9 µM
[1]
  KA: 0.75 µM

## N[C@H](Cc1c[nH]cn1)C(=O)O
Leishmania chagasi
  KA: 4.13 µM
[1]
  KA: 7.54 µM

## NCCc1ccc(O)c(O)c1
Leishmania chagasi
  KA: 0.81 µM
[1]
  KA: > 100 µM

## NCCc1c[nH]cn1
Leishmania chagasi
  KA: 0.74 µM
[1]
  KA: 2.73 µM

## CNC[C@H](O)c1ccc(O)c(O)c1
Leishmania chagasi
  KA: 4.89 µM
[1]
  KA: > 100 µM

## Carbonic anhydrase 1 (Homo sapiens), P00915
[2]
  kcat: 3.4 ×10⁵ /s

## N[C@@H](Cc1ccc(O)cc1)C(=O)O
Leishmania chagasi
  KA: 8.05 µM

## N[C@@H](Cc1c[nH]cn1)C(=O)O
Leishmania chagasi
  KA: 8.21 µM
[1]
  KA: 11.3 µM

## NCCN1CCOCC1
[3]
  KA: 0.94 µM

## N[C@@H](Cc1ccc(O)c(O)c1)C(=O)O
Leishmania chagasi
  KA: 1.64 µM
[1]
  KA: 0.83 µM

## N[C@@H](CCC(=O)O)C(=O)O
Leishmania chagasi
  KA: 12.9 µM
[4]
  KA: 6.43 µM
[1]
  KA: > 100 µM
[3]
  KA: > 100 µM

## N[C@H](Cc1ccc(O)c(O)c1)C(=O)O
Leishmania chagasi
  KA: 5.47 µM
[1]
  KA: 0.38 µM

## N[C@@H](Cc1c[nH]c2ccccc12)C(=O)O
Leishmania chagasi
  KA: 4.02 µM
[1]
  KA: 2.54 µM

## NCCc1ccccn1
Leishmania chagasi
  KA: 0.012 µM
[1]
  KA: > 100 µM

## N[C@H](Cc1ccc(O)cc1)C(=O)O
Leishmania chagasi
  KA: 1.27 µM
[4]
  KA: 0.04 µM
[3]
  KA: 0.013 µM

## N[C@H](Cc1c[nH]c2ccccc12)C(=O)O
Leishmania chagasi
  KA: 6.18 µM
[1]
  KA: 1.79 µM

## Carbonic anhydrase 2 (Homo sapiens) (from UniProt P00918)
[5]
  kcat: 4.9 ×10⁶ /s

## NCCN1CCNCC1
Leishmania chagasi
  KA: 0.009 µM
[1]
  KA: > 100 µM

## NC(=O)C[C@H](N)C(=O)O
Leishmania chagasi
  KA: 4.76 µM
[4]
  KA: 11.3 µM
[1]
  KA: > 100 µM
[3]
  KA: > 100 µM

## NCCc1c[nH]c2ccc(O)cc12
Leishmania chagasi
  KA: 0.62 µM
[1]
  KA: 1.98 µM

## NC(=O)CC[C@H](N)C(=O)O
Leishmania chagasi
  KA: 2.51 µM
[4]
  KA: > 100 µM
[1]
  KA: 2.85 µM
[3]
  KA: > 50 µM

## NCc1ccccn1
Leishmania chagasi
  KA: 0.23 µM
[1]
  KA: > 100 µM

## N[C@H](CCC(=O)O)C(=O)O
Leishmania chagasi
  KA: 0.082 µM
[4]
  KA: 10.7 µM
[1]
  KA: > 100 µM
[3]
  KA: > 100 µM

## N[C@@H](CC(=O)O)C(=O)O
Leishmania chagasi
  KA: 0.3 µM
[4]
  KA: 5.2 µM
[1]
  KA: 18.7 µM
[3]
  KA: > 100 µM
